Test system: U2OS
Experiment: Multiplex assay against U2OS
Type: toxicity, cell-based
Details: human
How it was run: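 At seeding, live cells were stained with Hoechst33342, BioTracker Green Microtubule Cytoskeleton Dye, MitoTracker Red and Annexin V Alexa Fluor 680. After compound addition they were imaged on a CQ1 microscope at 37°C and 5% CO2, and CellPathfinder machine-learning gating sorted them into Hoechst high-intensity objects or normal cells, with normal cells further split into healthy, pyknosed or fragmented nuclei and pyknosed cells into mitotic or apoptotic. Tubulin, mitochondrial-mass and membrane-permeability phenotypes are given as per cents of cells with healthy nuclei.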

[1] = 12 h, 1 µM, compound concentration 1 uM, replicate 1
[2] = 12 h, 1 µM, compound concentration 1 uM, replicate 2
[3] = 12 h, 10 µM, compound concentration 10 uM, replicate 1
[4] = 12 h, 10 µM, compound concentration 10 uM, replicate 2
[5] = 24 h, 1 µM, compound concentration 1 uM, replicate 1
[6] = 24 h, 1 µM, compound concentration 1 uM, replicate 2
[7] = 24 h, 10 µM, compound concentration 10 uM, replicate 1
[8] = 24 h, 10 µM, compound concentration 10 uM, replicate 2

## COc1ccc(-c2ccc3c(N4CCOCC4)nc(N4C[C@@H](C)O[C@@H](C)C4)nc3n2)cc1CO [Ku-0063794]
[1]
  Population Apoptotic (%): 36%
  Population Fragmented Nuclei (%): 7%
  Population Healthy Nuclei (%): 87%
  Population Hoechst High Intensity Objects (%): 0%
  Population Membrane Permeable-Phenotype (%): 8%
  Population Mitochondria Different-Phenotype (%): 19%
  Population Mitotic Cells (%): 63%
  Population Normal (%): 99%
  Population Pyknosed Nuclei (%): 5%
  Population Tubulin-Different-Phenotype (%): 22%
  Total Cell Count: 158
[2]
  Population Apoptotic (%): 62%
  Population Fragmented Nuclei (%): 11%
  Population Healthy Nuclei (%): 83%
  Population Hoechst High Intensity Objects (%): 7%
  Population Membrane Permeable-Phenotype (%): 4%
  Population Mitochondria Different-Phenotype (%): 20%
  Population Mitotic Cells (%): 37%
  Population Normal (%): 92%
  Population Tubulin-Different-Phenotype (%): 30%
  Total Cell Count: 91
[3]
  Population Apoptotic (%): 69%
  Population Fragmented Nuclei (%): 34%
  Population Healthy Nuclei (%): 61%
  Population Hoechst High Intensity Objects (%): 31%
  Population Membrane Permeable-Phenotype (%): 20%
  Population Mitochondria Different-Phenotype (%): 6%
  Population Mitotic Cells (%): 30%
  Population Normal (%): 68%
  Population Pyknosed Nuclei (%): 4%
  Population Tubulin-Different-Phenotype (%): 11%
  Total Cell Count: 221
[4]
  Population Apoptotic (%): 33%
  Population Fragmented Nuclei (%): 37%
  Population Healthy Nuclei (%): 57%
  Population Hoechst High Intensity Objects (%): 37%
  Population Membrane Permeable-Phenotype (%): 8%
  Population Mitochondria Different-Phenotype (%): 11%
  Population Mitotic Cells (%): 66%
  Population Normal (%): 62%
  Total Cell Count: 164
[5]
  Population Apoptotic (%): 46%
  Population Fragmented Nuclei (%): 7%
  Population Healthy Nuclei (%): 88%
  Population Hoechst High Intensity Objects (%): 0%
  Population Membrane Permeable-Phenotype (%): 6%
  Population Mitochondria Different-Phenotype (%): 19%
  Population Mitotic Cells (%): 53%
  Population Normal (%): 99%
  Population Pyknosed Nuclei (%): 4%
  Population Tubulin-Different-Phenotype (%): 22%
  Total Cell Count: 173
[6]
  Population Apoptotic (%): 16%
  Population Fragmented Nuclei (%): 10%
  Population Healthy Nuclei (%): 86%
  Population Hoechst High Intensity Objects (%): 7%
  Population Membrane Permeable-Phenotype (%): 7%
  Population Mitochondria Different-Phenotype (%): 34%
  Population Mitotic Cells (%): 83%
  Population Normal (%): 92%
  Population Pyknosed Nuclei (%): 3%
  Population Tubulin-Different-Phenotype (%): 31%
  Total Cell Count: 93
[7]
  Population Apoptotic (%): 60%
  Population Fragmented Nuclei (%): 31%
  Population Healthy Nuclei (%): 63%
  Population Hoechst High Intensity Objects (%): 35%
  Population Membrane Permeable-Phenotype (%): 15%
  Population Mitochondria Different-Phenotype (%): 4%
  Population Mitotic Cells (%): 40%
  Population Normal (%): 64%
  Population Pyknosed Nuclei (%): 4%
  Population Tubulin-Different-Phenotype (%): 9%
  Total Cell Count: 298
[8]
  Population Apoptotic (%): 31%
  Population Fragmented Nuclei (%): 39%
  Population Healthy Nuclei (%): 53%
  Population Hoechst High Intensity Objects (%): 38%
  Population Membrane Permeable-Phenotype (%): 7%
  Population Mitochondria Different-Phenotype (%): 9%
  Population Mitotic Cells (%): 68%
  Population Normal (%): 61%
  Population Pyknosed Nuclei (%): 6%
  Population Tubulin-Different-Phenotype (%): 7%
  Total Cell Count: 197
